Measurements reported in ChEMBL document CHEMBL1137127 (Bioorg Med Chem Lett, 2004).

Columns and labels:
[1] = biological target: Metabotropic glutamate receptor 5 (Homo sapiens, UniProt P41594); experiment: In vitro potency against human recombinant mGlu5 receptor was determined by [Ca2+] flux assay using glutamate as agonist; assay type: functional
Summary of the method: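 Ltk cells stably expressing human recombinant mGlu5; automated assay of cytosolic Ca²⁺ changes by fura-2 fluorescence; IC50 from antagonist response. Mean with a spread value and n in parentheses.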

[2] = logD value was determined; assay type: physicochemical; conditions: octanol/water
[3] = biological target: Metabotropic glutamate receptor 5 (Rattus norvegicus, UniProt P31424); experiment: Displacement by compound of [3H]3-methoxy-5-(pyridin-2-ylethynyl)pyridine from rat cortical membranes; assay type: cell membranes, Membrane
Summary of the method: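 Native rat mGlu5 binding: rat cortical membranes, displacement of [³H]-3-methoxy-5-(pyridin-2-ylethynyl)pyridine by test compound; Ki derived.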

[4] = Maximum plasma concentration of compound after p.o. administration; assay type: ADME, organism-based; parameters: route oral; conditions: rat, po
Summary of the method: (§1)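 Rat pharmacokinetics with two dosing regimens. In one, iv at 2 mg/kg with po at 10 mg/kg. In the other, iv at 1 mg/kg with po at 2 mg/kg. Bioavailability, clearance, half-life and Cmax come from plasma after each route.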

[5] = Half-life of compound after i.v. administration; assay type: ADME, organism-based; conditions: rat, in vivo, iv; summary of the method: as §1
[6] = Plasma clearance of compound upon i.v. administration at 1 mg/kg; assay type: ADME, organism-based; parameters: dose 1 mg/kg, route intravenous; conditions: rat, iv, read-out: Clp; summary of the method: as §1
[7] = Plasma clearance of compound upon p.o. administration at 2 mg/kg; assay type: ADME, organism-based; parameters: dose 2 mg/kg, route oral; conditions: rat, po, read-out: Clp; summary of the method: as §1
[8] = Bioavailability of compound was determined upon i.v. administration at 1 mg/kg in rat; assay type: ADME, organism-based; conditions: in vivo, iv; summary of the method: as §1
[9] = Bioavailability of compound was determined upon p.o. administration at 2 mg/kg in rat; assay type: ADME, organism-based; conditions: in vivo, po; summary of the method: as §1
[10] = Plasma clearance of compound upon i.v. administration at 2 mg/kg; assay type: ADME, organism-based; parameters: dose 2 mg/kg, route intravenous; conditions: rat, iv, read-out: Clp; summary of the method: as §1
[11] = Plasma clearance of compound upon p.o. administration at 10 mg/kg; assay type: ADME, organism-based; parameters: dose 10 mg/kg, route oral; conditions: rat, po, read-out: Clp; summary of the method: as §1
[12] = Bioavailability in rat (dose 2 mg/kg i.v.); assay type: ADME, organism-based; conditions: in vivo, iv; summary of the method: as §1
[13] = Bioavailability in rat (dose 10 mg/kg p.o.); assay type: ADME, organism-based; conditions: in vivo, po; summary of the method: as §1

Sequence of Metabotropic glutamate receptor 5 (Rattus norvegicus, UniProt P31424) (P31424 whole entry): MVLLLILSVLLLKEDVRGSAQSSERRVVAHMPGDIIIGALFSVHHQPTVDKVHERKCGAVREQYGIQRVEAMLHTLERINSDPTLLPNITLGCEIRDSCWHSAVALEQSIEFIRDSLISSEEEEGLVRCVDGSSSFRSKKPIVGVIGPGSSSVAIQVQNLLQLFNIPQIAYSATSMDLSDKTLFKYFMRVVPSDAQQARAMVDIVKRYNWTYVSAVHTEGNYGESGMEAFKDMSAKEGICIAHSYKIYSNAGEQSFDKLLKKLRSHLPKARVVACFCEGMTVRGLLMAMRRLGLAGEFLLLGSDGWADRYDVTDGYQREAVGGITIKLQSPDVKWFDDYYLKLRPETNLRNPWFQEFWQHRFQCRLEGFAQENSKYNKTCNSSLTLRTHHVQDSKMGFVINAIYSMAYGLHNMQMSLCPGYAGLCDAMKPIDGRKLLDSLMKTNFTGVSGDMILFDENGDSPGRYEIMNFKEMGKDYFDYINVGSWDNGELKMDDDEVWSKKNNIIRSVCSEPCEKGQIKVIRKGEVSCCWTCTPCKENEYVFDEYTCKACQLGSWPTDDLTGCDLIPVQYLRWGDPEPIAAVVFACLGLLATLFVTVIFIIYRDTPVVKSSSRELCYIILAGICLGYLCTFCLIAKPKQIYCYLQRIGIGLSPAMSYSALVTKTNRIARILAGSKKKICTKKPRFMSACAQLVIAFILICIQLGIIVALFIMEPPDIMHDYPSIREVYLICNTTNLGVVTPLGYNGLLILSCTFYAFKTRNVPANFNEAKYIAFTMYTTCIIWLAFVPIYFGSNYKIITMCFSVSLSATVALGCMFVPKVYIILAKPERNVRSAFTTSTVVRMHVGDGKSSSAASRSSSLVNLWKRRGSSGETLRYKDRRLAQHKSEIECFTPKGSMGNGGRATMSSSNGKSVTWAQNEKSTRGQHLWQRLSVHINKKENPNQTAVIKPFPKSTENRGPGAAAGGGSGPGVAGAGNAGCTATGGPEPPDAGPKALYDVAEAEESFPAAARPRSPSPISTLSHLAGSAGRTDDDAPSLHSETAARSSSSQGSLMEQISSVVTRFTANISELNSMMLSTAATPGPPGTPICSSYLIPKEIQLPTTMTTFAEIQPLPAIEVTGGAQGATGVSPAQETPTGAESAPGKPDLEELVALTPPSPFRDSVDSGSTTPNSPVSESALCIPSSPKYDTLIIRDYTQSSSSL
Sequence of Metabotropic glutamate receptor 5 (Homo sapiens, UniProt P41594) (P41594 whole entry): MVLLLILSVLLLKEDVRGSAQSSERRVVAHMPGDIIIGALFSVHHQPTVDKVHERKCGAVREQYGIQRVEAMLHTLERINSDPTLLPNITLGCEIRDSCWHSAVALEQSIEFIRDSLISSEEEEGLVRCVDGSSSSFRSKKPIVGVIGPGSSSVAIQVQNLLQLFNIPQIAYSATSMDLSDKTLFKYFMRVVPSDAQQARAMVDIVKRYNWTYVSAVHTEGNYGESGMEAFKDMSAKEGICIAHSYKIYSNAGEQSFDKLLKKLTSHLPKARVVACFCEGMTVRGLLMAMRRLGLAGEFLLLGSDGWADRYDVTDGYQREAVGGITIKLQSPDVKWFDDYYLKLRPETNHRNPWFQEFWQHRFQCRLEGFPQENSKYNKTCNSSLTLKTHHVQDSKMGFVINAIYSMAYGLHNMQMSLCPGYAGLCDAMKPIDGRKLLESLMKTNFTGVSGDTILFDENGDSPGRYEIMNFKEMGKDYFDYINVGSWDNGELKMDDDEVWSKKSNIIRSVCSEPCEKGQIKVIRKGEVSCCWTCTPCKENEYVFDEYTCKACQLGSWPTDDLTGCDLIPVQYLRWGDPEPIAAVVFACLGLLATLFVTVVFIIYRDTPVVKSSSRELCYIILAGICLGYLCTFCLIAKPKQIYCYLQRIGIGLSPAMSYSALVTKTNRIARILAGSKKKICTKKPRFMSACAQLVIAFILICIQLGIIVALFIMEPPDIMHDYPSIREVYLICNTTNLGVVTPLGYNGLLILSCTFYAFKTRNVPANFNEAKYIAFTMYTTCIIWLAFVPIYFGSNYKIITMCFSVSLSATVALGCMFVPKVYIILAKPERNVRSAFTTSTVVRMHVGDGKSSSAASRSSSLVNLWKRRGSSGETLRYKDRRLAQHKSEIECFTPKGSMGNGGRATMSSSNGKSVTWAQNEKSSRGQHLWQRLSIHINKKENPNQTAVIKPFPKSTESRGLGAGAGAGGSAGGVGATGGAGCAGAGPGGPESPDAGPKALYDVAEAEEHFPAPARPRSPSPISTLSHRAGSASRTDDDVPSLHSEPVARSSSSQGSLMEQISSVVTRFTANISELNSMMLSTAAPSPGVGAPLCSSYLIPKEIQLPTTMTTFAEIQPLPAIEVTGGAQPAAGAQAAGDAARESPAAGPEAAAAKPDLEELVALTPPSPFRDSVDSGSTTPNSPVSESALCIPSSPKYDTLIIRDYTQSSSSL

Row | Compound | IC50 [1] | logD [2] | Ki [3] | further results
1 | Cc1nc(C#Cc2ccc(-c3ccncc3)nc2)cs1 | 29 nM | 2.9 | 21 nM | 
2 | Cc1nc(C#Cc2ccccc2C)cs1 | 15 nM | 3.8 | 51 nM | 
3 | Cc1cccc(C#Cc2csc(C)n2)c1 |  | 3.9 |  | 
4 | Cc1nc(C#Cc2cncc(-c3ccccn3)c2)cs1 | 22 nM | 2.8 | 28 nM | 
5 | Cc1nc(C#Cc2ccccc2-c2ccccc2)cs1 | 423 nM |  | 145 nM | 
6 | Cc1nc(C#Cc2cncc(-c3cccnc3)c2)cs1 | 3 nM | 2.4 | 1 nM | Cmax [4]: 800 nM; half-life [5]: 1.6 h; clearance [6]: 29 mL/min/kg; CL/F [7]: 29 mL/min/kg; bioavailability [8]: 26%; bioavailability [9]: 26%
7 | Cc1nc(C#Cc2cccnc2)cs1 |  |  |  | clearance [10]: 28 mL/min/kg; Cmax [4]: 2000 nM; half-life [5]: 8.3 h; CL/F [11]: 28 mL/min/kg; bioavailability [12]: 16%; bioavailability [13]: 16%
8 | Cc1nc(C#Cc2cccc(-c3ccccc3)c2)cs1 |  | 4.1 |  | 

Continued, in another order:

Row | IC50 [1] | logD [2] | Ki [3] | Compound | further results
9 | 18 nM | 2.6 | 15 nM | Cc1nc(C#Cc2cncc(-c3ccncc3)c2)cs1 | 
10 |  | 3.9 |  | Cc1nc(C#Cc2ccc(-c3ccccc3)nc2)cs1 | 
11 | 22 nM | 5 | 43 nM | Cc1nc(C#Cc2ccc(-c3ccccc3)cc2)cs1 | 
12 | 2 nM | 4.1 | 40 nM | Cc1nc(C#Cc2cncc(-c3ccccc3)c2)cs1 | 
13 | 845 nM | 3.9 | 638 nM | Cc1ccc(C#Cc2csc(C)n2)cc1 | 
14 | 127 nM |  | 218 nM | Cc1nc(C#Cc2ccncc2)cs1 | 
15 | 4 nM | 3.7 | 16 nM | Cc1nc(C#Cc2ccc(-c3ccccn3)nc2)cs1 | 
16 |  | 3.1 |  | Cc1nc(C#Cc2ccc(-c3cccnc3)nc2)cs1 | clearance [10]: 15 mL/min/kg; Cmax [4]: 6500 nM; half-life [5]: 0.8 h; CL/F [11]: 15 mL/min/kg; bioavailability [12]: 100%; bioavailability [13]: 100%
17 | 4 nM |  | 9 nM | Cc1nc(C#Cc2ccccc2)cs1 | 
18 |  |  | 54 nM | Cc1nc(C#Cc2ccccn2)cs1 | 
